dFosB activator: mouse delta FosB homodimer activation. P13346. purified delta FosB, TAMRA-CDK5 oligo fluorescence polarization; percent of positive-control signal above neutral wells. activation, % at 25 µM. 0.99% of 340,000 active. AID 493131;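 active means mean activation above about 17%, with every replicate also reaching it, limit read from the data, passing the limit was not always enough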
Target sequence (P13346 whole entry, looked up): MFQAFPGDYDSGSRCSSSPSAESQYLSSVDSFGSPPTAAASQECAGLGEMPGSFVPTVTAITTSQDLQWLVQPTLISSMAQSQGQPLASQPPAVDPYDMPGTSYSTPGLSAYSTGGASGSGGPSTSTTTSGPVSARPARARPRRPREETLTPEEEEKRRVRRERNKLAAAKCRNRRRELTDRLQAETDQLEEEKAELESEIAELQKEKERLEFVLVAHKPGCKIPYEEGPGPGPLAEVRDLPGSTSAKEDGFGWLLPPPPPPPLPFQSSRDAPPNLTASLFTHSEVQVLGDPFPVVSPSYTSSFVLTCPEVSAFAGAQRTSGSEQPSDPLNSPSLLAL
CDK5 p35 inh: blocks human CDK5/p35 kinase activity; Q00535+Q15078; Recombinant CDK5/p35, ADP-Glo luminescence, 60 min; inhibition, % at 10 µM; 0.01% of 330,000 active; AID 488839;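 active means highest replicate inhibition of at least 50% and at least 75% of replicates reaching 50%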;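 further: plate controls were DMSO neutral control for no effect and GW8510 at 10 µM for full effect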
Statin myotox sup: suppression of simvastatin myotoxicity | C2C12 myotubes + simvastatin, ATP luminescence, 48 h; scaled: DMSO 0, geranylgeraniol control 100 | rescue of ATP level, % at 7.49 µM | 0.78% of 330,000 active;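 active means mean ATP rescue above about 67%, or every replicate alone reaching that limit, limit read from the data, passing the limit was not always enough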;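 further: myotubes were challenged with 10 µM simvastatin during compound exposure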
S100A4 MyoIIA: blocks human S100A4 binding to myosin IIA peptide | inhibition, % at 10.7 µM | 0.14% of 360,000 active | S100A4/TAMRA-MyoIIA peptide fluorescence polarization;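 active means mean inhibition of at least 70% across replicates, with every replicate also reaching that level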
Target sequence (P26447 whole entry, looked up): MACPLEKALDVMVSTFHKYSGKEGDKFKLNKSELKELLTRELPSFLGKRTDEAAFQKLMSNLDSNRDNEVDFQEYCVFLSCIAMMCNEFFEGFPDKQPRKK
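Assay system: human S100A4 monomer with TAMRA-labelled myosin IIA peptide / Buffer or medium: Calcium-containing HEPES buffer, pH 7.2 / Reagent: TAMRA-labelled myosin IIA heavy-chain peptide probe, 5 nM / Compound: one dose per compound / Timing: polarization read 5 min after assay mix addition, stable 5–60 min / Benchmarks: neutral control DMSO, positive control TFP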
CAL PDZ FP-1: blocks peptide binding to the human CAL PDZ domain | Q9HD26 | purified CAL PDZ, TMR-peptide fluorescence polarization, 1 h | inhibition, % at 24.9 µM | 0.92% of 300,000 active | AID 602252;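 active means mean inhibition of at least 30% with at least half of replicates also reaching 30%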;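 further: 0% = DMSO neutral control and 100% = excess unlabeled competitor peptide PRC23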
CAL PDZ FP-2: blocks peptide binding to human CAL PDZ domain; inhibition, % at 20 µM; 0.02% of 330,000 active; purified CAL PDZ, TMR-peptide fluorescence polarization, 1 h; AID 504414;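 active means highest replicate inhibition of at least 40%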;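 further: plate controls were DMSO neutral control wells for no effect and unlabeled competitor peptide control wells for full effect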
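Material: tagged CAL PDZ domain; buffer or medium: 25 mM sodium phosphate pH 7.4, 150 mM NaCl, TCEP, IgG, Thesit; compound dosing: single point, 20 µM; schedule: 1 h incubation at room temperature before polarization reading; measured by: FP readout, S and P plane fluorescence; read-out basis: percent inhibition from loss of millipolarization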
An asterisk follows results filed as active; x = no result shown; + = active, no number; ! = not active in a repeat. Most compounds without a hit are left out; they make up all but 2% or so of the library.

SMILES	dFosB activator	CDK5 p35 inh	Statin myotox sup	S100A4 MyoIIA	CAL PDZ FP-1	CAL PDZ FP-2
NC1=NC(=Nc2ccc(Cl)cc2)c2ccccc21	-3	0	x	-5	-3	-2
O=C(Cn1cnc2sc3c(c2c1=O)CCCC3)NCC(=O)Nc1c(F)cc(F)cc1Br	69*	1	1	-7	-1	0
S=C1N(c2ccccc2)C(c2ccccc2)N2CCCN12 (stereo not given)	-3	0	132*	x	1	2
COC(=O)Cc1nnc(Nc2cccc(C)c2)c2ccccc12	8	-1	0	-1	30*	-1
CNCCNC[C@H](Cc1cccc2ccccc12)NCCc1ccccc1	3	0	-3	0	-1	1
Cc1ccc(S(=O)(=O)N2CC(=O)Nc3ccccc32)cc1	1	-1	30	-4	0	-3
CC1C/C(=C\c2ccccc2[N+](=O)[O-])c2nc3ccccc3c(C(=O)O)c2C1 (stereo not given)	10	0	8	-4	49*	-1
COc1cc(/C=C/C(=O)/C=C(O)/C=C/c2ccc(O)c(OC)c2)ccc1O	-8	2	140*	-3	1	0
COc1ccc(S(=O)(=O)N(C)C[C@H]2Oc3c(NS(C)(=O)=O)cccc3C(=O)N([C@@H](C)CO)C[C@@H]2C)cc1	x	x	x	2	x	x
CC(=O)NC1N=C(C)N(c2ccccc2)C1=O (stereo not given)	-1	0	5	x	x	-1
Cn1c(=O)c2nc(Cl)c(-c3ccccc3)nc2n(C)c1=O	-4	x	x	0	-2	-1
CCOC(=O)C1(C)NC(c2ccc(N(C)C)cc2)C2C(=O)N(c3ccc(OC)cc3)C(=O)C21 (stereo not given)	-3	-2	115*	x	-1	-1
O=[N+]([O-])c1ccc(CNc2ccc(Cl)cc2)s1	2	-1	26	-2	12	0
CCCCN(CCCC)Cc1cc(=O)oc2cc(OC)ccc12	x	x	-1	0	x	x
O=C(Cn1ncc2c3ccccc3n(Cc3cccc(Cl)c3)c2c1=O)NCC1CCCO1 (stereo not given)	-7	-2	100*	-4	-2	-2
CCN(CC)C(=O)Cn1cc(C(=O)C(=O)N2CCN(Cc3ccc4c(c3)OCO4)CC2)c2ccccc21	-8	-2	-6	20	-3	0
CC(C)(C)CN1CCNC(=O)C1CC(=O)NCCN1CCCc2ccccc21 (stereo not given)	-5	-1	x	3	55*	0
COc1ccnc(N=CNOCc2ccc(Cl)cc2)c1C#N	5	0	-4	-2	0	-2
Cc1cc(Cl)ccc1OC(C)C(=O)Nc1ccccc1N1CCOCC1 (stereo not given)	5	1	94*	x	-2	-2
CCNC(=O)COC(=O)c1cc(=O)[nH]c2ccccc12	-1	-1	-1	x	x	0
CC(C)C[C@@H]1NC(=O)[C@H]2C[C@@H](C(=O)NCCCCCNC(=O)CS)[C@@H](c3cccc(OCCO)c3)N2C1=O	x	x	x	-1	x	x
Fc1ccc(CNC(=S)Nc2ccc(Cl)cc2)cc1	-6	0	-14	-7	-4	0
CC(/C=C\c1cccnc1)=C/C(=O)O	-5	0	116*!	x	-2	0
O=C(Nc1ccccc1F)N[C@H]1CC[C@H](CCNC(=O)C2CCCCC2)O[C@H]1CO	x	x	-1	87*	x	x
COc1ccc2c3c(n(C)c2c1)[C@H](CO)N(C(=O)c1ccccc1)CC31CCN(C(=O)c2ccccc2)CC1	x	x	x	73*	x	x
CCN1CCCC1CNC(=O)c1ccc(N2CCCC2=O)cc1 (stereo not given)	-4	0	-4	x	1	-1
Cc1noc(N)c1C(=O)Nc1ccc(F)c(Cl)c1	-2	-1	130*	x	-1	-2
CN(C)c1ccc(/C=N/NC(=O)CCc2c[nH]c3ccccc23)cc1	-5	1	x	-5	1	-2
O=C(C[C@H]1C[C@H]2c3cc(NC(=O)Cc4ccncc4)ccc3O[C@H]2[C@H](CO)O1)NCc1ccccn1	x	x	6	96*	x	x
C[C@H]1CN([C@@H](C)CO)C(=O)c2cccc(NC(=O)C3CC3)c2O[C@H]1CN(C)S(C)(=O)=O	x	x	1	-7	x	x
